Assay results published in PubChem BioAssay AID2300 (The Scripps Research Institute Molecular Screening Center, 2010).
About 380 (0.12%) of roughly 320,000 compounds were called active.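 How the source made its calls: active means percent inhibition above the cutoff of mean plus 3 SD of all tested compounds, set per screening campaign (cut at about 20% in these data); inactive means the rest.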 What follows is part of a selection rich in actives, with near analogues and random picks from the rest.

Each compound was assayed against Photoreceptor-specific nuclear receptor (Homo sapiens) (UniProt Q9Y5X4) (assay: disruption of NR2E3 corepressor interaction – biochemical, TR-FRET, GST-NR2E3, biotin-RetCOR, NR2E3 agonist project, primary screen (AID 2300;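 further: 0% = DMSO wells and 100% = biotin wells as full block of FRET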)). Settings: 1536-well, at 4.78 µM, stronger effect = higher value.
Chain of Photoreceptor-specific nuclear receptor (Homo sapiens) (Q9Y5X4 whole entry, looked up): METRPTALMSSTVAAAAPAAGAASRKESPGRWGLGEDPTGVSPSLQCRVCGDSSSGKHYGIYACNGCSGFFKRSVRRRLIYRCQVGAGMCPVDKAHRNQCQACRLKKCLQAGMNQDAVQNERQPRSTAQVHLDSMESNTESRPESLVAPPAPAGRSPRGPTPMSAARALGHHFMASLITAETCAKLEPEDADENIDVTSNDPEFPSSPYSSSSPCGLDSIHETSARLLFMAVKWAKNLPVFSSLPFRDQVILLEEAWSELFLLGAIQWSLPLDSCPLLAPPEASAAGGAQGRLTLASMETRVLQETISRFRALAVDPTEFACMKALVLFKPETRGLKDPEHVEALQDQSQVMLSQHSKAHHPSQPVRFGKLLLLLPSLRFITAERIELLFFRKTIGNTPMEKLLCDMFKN
Summary of the method: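 Material: NR2E3–RetCOR corepressor complex / Incubation: Compound–protein incubation for 5 h at 4 °C / Dosing: compound at 4.8 µM, single dose / Detection: time-resolved FRET / Benchmarks: high control biotin, low control 0.6% DMSO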

Row | SMILES | inhibition of corepressor binding
1 | CC(=O)COc1ccc2c(-c3ccccc3)cc(=O)oc2c1 | 3.24% (inactive)
2 | O=C(Cn1cncn1)N/N=C/c1c2ccccc2cc2ccccc12 | -7.82% (inactive)
3 | C=CCNC(=O)CSc1nc2sc(C)c(C)c2c(=O)[nH]1 | -1.07% (inactive)
4 | COc1cccc(-n2c(=S)[nH]c3c(oc4ccccc43)c2=O)c1 | 29.2% (active)
5 | O=C(COC(=O)c1ccc(NS(=O)(=O)c2cccs2)cc1O)Nc1ccc(F)cc1 | 0.61% (inactive)
6 | Cc1ccccc1C(CC(=O)c1cccs1)C(C#N)C#N (stereo not given) | 3.7% (inactive)
7 | Cc1ccc(CN2CCN(Cc3ccc(OCCO)cc3)CC2CCO)o1 (stereo not given) | 3.85% (inactive)
8 | CC1(C)CN(c2ccc(-c3ccnc4ncnn34)cc2)C1=O | -0.76% (inactive)
9 | CC(=O)N1CCSc2ccc(S(=O)(=O)N3CCC(C)CC3)cc21 | -0.82% (inactive)
10 | O=c1[nH]cccc1-c1nc2ccccc2n1Cc1ccc(Cl)cc1 | 5.14% (inactive)
11 | COc1cc(C(F)(F)F)c(C(=O)N(C)c2ccc(Cl)cc2)cn1 | -2.07% (inactive)
12 | CCCOC1CCCN(Cc2cn(C)nc2-c2ccccc2F)C1 (stereo not given) | -1.73% (inactive)
13 | COCC(=O)N1CCCC(C(=O)c2ccc(C(F)(F)F)cc2)C1 (stereo not given) | 3.84% (inactive)
14 | CC1(C)Cc2ccccc2-c2nc(CN3CCOCC3)[nH]c(=O)c21 | 0.32% (inactive)
15 | CCCC(=O)n1nc(NCc2ccc(OC)cc2)nc1NCc1ccc(OC)cc1 | -0.61% (inactive)
16 | N#Cc1c(N)nc2c3c(sc(=N)c2c1N)NC(=O)CC3c1ccccc1Cl (stereo not given) | 27.7% (active)
17 | CN(c1ccccc1)S(=O)(=O)c1cccc(NC(=O)Cc2ccc(Cl)cc2)c1 | 4.43% (inactive)
18 | COc1ccc(-c2cc(C(=O)N/N=C/c3cccnc3)c3ccccc3n2)c(OC)c1 | 6.06% (inactive)
19 | CC1(C)CC(O)C(CCC(O)c2ccccc2)C(C)(C)N1 (stereo not given) | 0.53% (inactive)
20 | CCOc1cc(NC(=O)CCl)c(OCC)cc1NC(C)=O | -2.07% (inactive)

Row | SMILES | inhibition of corepressor binding
21 | COc1cc(OC)c(C(=O)N2CCCC2)cc1OC | 2.23% (inactive)
22 | O=C(Nc1ccccn1)C1CCN(S(=O)(=O)c2ccc3c(c2)OCCO3)CC1 | 2.07% (inactive)
23 | CC(NC(=O)c1ccc(S(=O)(=O)Nc2ccccc2)cc1)c1ccc(S(N)(=O)=O)cc1 (stereo not given) | 2.43% (inactive)
24 | O=C(Nc1cc(S(=O)(=O)N2CCOCC2)ccc1Cl)c1cc(=O)c2ccccc2o1 | 1.24% (inactive)
25 | FC(F)Oc1ccccc1NC(=S)Nc1cccc(Cl)c1Cl | 3.12% (inactive)
26 | O=C(C(Cc1ccccc1)n1cccc1)N1CCN(C2CCCCC2)CC1 (stereo not given) | -0.53% (inactive)
27 | O=C(Oc1ccccc1)Oc1ccc2c(c1)oc(=O)c1ccccc12 | 26% (active)
28 | CC(=O)N1CCC(C(=O)Nc2nc(-c3ccccc3)ns2)CC1 | 1.17% (inactive)
29 | O=c1ccc2c(-c3ccccc3S(=O)(=O)O)c3ccc(O)c(O)c3oc-2c1O | 13.9% (inactive)
30 | O=C(COC(=O)c1ccc(F)cc1F)Nc1ncccn1 | 8.41% (inactive)
31 | OC(c1ccccc1)c1nccn1Cc1ccccc1 (stereo not given) | -1.45% (inactive)
32 | COc1ccc2oc(C(=O)N(CC(C)C)C3CCS(=O)(=O)C3)c(C)c2c1 (stereo not given) | 3.14% (inactive)
33 | COc1cc(C(=O)Nc2ncccc2C)ccc1OCC(=O)N1CCOCC1 | 2.79% (inactive)
34 | CCOC(=O)c1ccc(N=C2SC(C(=O)NC)CC(=O)N2CCc2ccccc2)cc1 (stereo not given) | -2.67% (inactive)
35 | CCc1ccnc(NS(=O)(=O)c2ccc3c(c2)OCCO3)c1 | -3.2% (inactive)
36 | CC(=O)c1sc2nc(SCC(=O)N3CCCCC3)[nH]c(=O)c2c1C | 29.3% (active)
37 | Cc1c(Cl)c([N+](=O)[O-])nn1CC(=O)NCCCN1CCOCC1 | 4.17% (inactive)
38 | NC(=O)c1cc(S(=O)(=O)NCCCc2ccco2)cs1 | 2.54% (inactive)
39 | O=C(CNC(=O)c1ccc(Br)o1)NCC1CCCO1 (stereo not given) | 1.48% (inactive)
40 | Cc1cc(NC(=O)Nc2ccccc2[N+](=O)[O-])no1 | 0.41% (inactive)

Row | SMILES | inhibition of corepressor binding
41 | Cc1ccc(NC(=O)C2(N3CCC3=O)CCCCC2)cc1 | 3.49% (inactive)
42 | CC(=O)Nc1ccc(N2CCOCC2)c(C(=O)Nc2cccc(C)c2)c1 | 0.26% (inactive)
43 | Cn1cc(CN2CCCC(CO)C2)c(-c2ccc(Oc3ccccc3)cc2)n1 (stereo not given) | -0.36% (inactive)
44 | O=[N+]([O-])/C(N=Nc1ccccc1)=N\Nc1ccccc1 | -0.3% (inactive)
45 | COc1ccccc1C(=O)Nc1ccnn1C1CCN(Cc2cnn(C)c2)CC1 | -1.2% (inactive)
46 | CSc1sc(C)cc1C1C(C#N)=C(N)N(c2cccnc2)C2=C1C(=O)CCC2 (stereo not given) | 0.82% (inactive)
47 | O=C(COc1coc(CN2CCN(c3ccccc3F)CC2)cc1=O)N1CCc2ccccc21 | -1.02% (inactive)
48 | Cc1c(Cl)cccc1NC(=O)[C@@]1(CC(=O)O)CC(/C=C/c2ccccc2)=NO1 | -2.16% (inactive)
49 | Cc1coc2c(O)cc3c(c12)OC1(N2CCCCC2)C(=O)NCCCC31 (stereo not given) | -2.68% (inactive)
50 | O=C(CCCCO)c1ccc(O)c(Cl)c1 | -2.2% (inactive)
51 | CCN1CCN(C(=O)C2(NC(=O)Nc3cccc(F)c3)CCCCC2)CC1 | 2.38% (inactive)
52 | O=C(COC(=O)Cc1ccc(Br)cc1)Nc1c(F)c(F)c(F)c(F)c1F | -1.39% (inactive)
53 | N#C/C(C(=S)Nc1ccccc1)=C1/NN=C(N2CCOCC2)N1c1ccccc1 | -1.05% (inactive)
54 | O=C(COc1ccc2c3c(c(=O)oc2c1)CCCC3)NCC(O)c1ccccc1 (stereo not given) | 1.28% (inactive)
55 | COc1cc2[nH]c(=S)n(Cc3ccc(C)o3)c(=O)c2cc1OC | 23.2% (active)
56 | CCN(CC)Cc1csc2ccc(Br)cc12 | -3.8% (inactive)
57 | COc1cc2[nH]c(=S)n(Cc3ccc(F)cc3)c(=O)c2cc1OC | -2.77% (inactive)
58 | CCOc1cc(C(=O)Nc2ccc(S(=O)(=O)Nc3cnc4ccccc4n3)cc2)cc(OCC)c1OCC | 0.9% (inactive)
59 | NS(=O)(=O)c1ccc(NC2=CC(c3ccc(F)cc3)N(c3ccc(S(N)(=O)=O)cc3)C2=O)cc1 (stereo not given) | 1.09% (inactive)
60 | COc1cc([C@H](Cc2ccccc2)NC(C)=O)oc(=O)c1 | -1.34% (inactive)
